Legend:
[1] = Compound was evaluated for the distribution coefficient at pH 7.4; assay type: physicochemical; settings: octanol/water
Rattus norvegicus [2] = test: Compound was evaluated in experiment 1 for Change in High density lipoproteins at 0.3 (mg/kg) dose; assay type: functional
How it was run: (§1)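 Chronic model in male Sprague-Dawley rats (200-225 g). Rats were fed chow with peanut oil 5.5%, cholesterol 1.5% and cholic acid ad libitum for 2 weeks. Test article was given by gavage once daily (morning) in the second week, as a CMC/Tween aqueous suspension. Blood was taken by cardiac puncture under ether 24 h after the last dose. Plasma total, HDL and nonHDL cholesterol were measured with an Abbott VP analyzer using dextran sulfate precipitation, reported as mg/dL and % change from control. Controls were cholesterol-fed rats and rats switched to chow in week 2.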

Rattus norvegicus [3] = test: Compound was evaluated in experiment 1 for Change in High density lipoproteins at 1.0 (mg/kg) dose; assay type: functional; how it was run: as §1
Rattus norvegicus [4] = test: Compound was evaluated in experiment 1 for Change in total cholesterol at 0.3 (mg/kg) dose; assay type: functional; how it was run: as §1
Rattus norvegicus [5] = test: Compound was evaluated in experiment 1 for Change in total cholesterol at 1.0 (mg/kg) dose; assay type: functional; how it was run: as §1
Rattus norvegicus [6] = test: Compound was evaluated in experiment 1 for Change in total cholesterol at 10 (mg/kg) dose; assay type: functional; how it was run: as §1
Rattus norvegicus [7] = test: Compound was evaluated in experiment 1 for Change in total cholesterol at 3.0 (mg/kg) dose; assay type: functional; how it was run: as §1
Rattus norvegicus [8] = test: Compound was evaluated for the percentage change in total cholesterol in peanut oil (5.5%)-cholic acid (0.3%)-cholesterol (1.5%)-fed rats at 30 mg/kg; assay type: functional
Rattus norvegicus [9] = species on record: Rattus norvegicus; test: Percent change in total cholesterol in peanut oil (5.5%)-, cholic acid (0.3%)-, Cholesterol (1.5%)-fed rats after a single dose.; assay type: functional
How it was run: (§2)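 Male Sprague-Dawley rats (200-225 g), n=5-7/group, given a single oral dose at 4 p.m. as a suspension in 1.5% CMC/0.2% Tween-20 in water (50 mg/kg); controls received vehicle alone. The rats then had free access to chow with peanut oil, cholesterol and cholic acid. At 8 a.m. next day they were bled by cardiac puncture under ether, and serum total cholesterol was measured as % change versus controls (unpaired two-tailed t-test).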

Rattus norvegicus [10] = test: Compound was evaluated in experiment 1 for Change in High density lipoproteins at 10 (mg/kg) dose; assay type: functional; how it was run: as §1
Rattus norvegicus [11] = test: Compound was evaluated in experiment 1 for Change in High density lipoproteins at 3.0 (mg/kg) dose; assay type: functional; how it was run: as §1
Rattus norvegicus [12] = test: Compound was evaluated in experiment 1 for change in non High density lipoprotein at the doses at 0.3 (mg/kg) dose; assay type: functional; how it was run: as §1
Rattus norvegicus [13] = test: Compound was evaluated in experiment 1 for change in non High density lipoprotein at the doses at 10 (mg/kg) dose; assay type: functional; how it was run: as §1
Rattus norvegicus [14] = test: Compound was evaluated in experiment 1 for change in non High density lipoprotein at the doses at 3.0 (mg/kg) dose; assay type: functional; how it was run: as §1
Rattus norvegicus [15] = test: Compound was evaluated in experiment 1 for change in non High density lipoprotein at the doses at 1.0 (mg/kg) dose; assay type: functional; how it was run: as §1
Rattus norvegicus [16] = test: Compound was evaluated in experiment 1 for High density lipoproteins at 0.3 (mg/kg) dose; assay type: functional; how it was run: as §1
Rattus norvegicus [17] = test: Compound was evaluated in experiment 1 for High density lipoproteins at 1.0 (mg/kg) dose; assay type: functional; how it was run: as §1
Rattus norvegicus [18] = test: Compound was evaluated in experiment 1 for High density lipoproteins at 10 (mg/kg) dose; assay type: functional; how it was run: as §1
Rattus norvegicus [19] = test: Compound was evaluated in experiment 1 for High density lipoproteins at 3.0 (mg/kg) dose; assay type: functional; how it was run: as §1
Rattus norvegicus [20] = test: Compound was evaluated in experiment 1 for non High density lipoproteins at 0.3 (mg/kg) dose; assay type: functional; how it was run: as §1
Rattus norvegicus [21] = test: Compound was evaluated in experiment 1 for non High density lipoproteins at 1.0 (mg/kg) dose; assay type: functional; how it was run: as §1
Rattus norvegicus [22] = test: Compound was evaluated in experiment 1 for non High density lipoproteins at 10 (mg/kg) dose; assay type: functional; how it was run: as §1
Rattus norvegicus [23] = test: Compound was evaluated in experiment 1 for non High density lipoproteins at 3.0(mg/kg) dose; assay type: functional; how it was run: as §1
Rattus norvegicus [24] = test: Compound was evaluated in experiment 1 for Total cholesterol at 0.3 (mg/kg) dose; assay type: functional; parameters: unit not given beside the values; how it was run: as §1
Rattus norvegicus [25] = test: Compound was evaluated in experiment 1 for Total cholesterol at 1.0 (mg/kg) dose; assay type: functional; parameters: unit not given beside the values; how it was run: as §1
Rattus norvegicus [26] = test: Compound was evaluated in experiment 1 for Total cholesterol at 10 (mg/kg) dose; assay type: functional; parameters: unit not given beside the values; how it was run: as §1
Rattus norvegicus [27] = test: Compound was evaluated in experiment 1 for Total cholesterol at 3.0 (mg/kg) dose; assay type: functional; parameters: unit not given beside the values; how it was run: as §1
[28] = target: T1, Acyl-CoA:cholesterol acyltransferase (Oryctolagus cuniculus, UniProt Q95214); test: Tested for in vitro inhibition against Acyl coenzyme A:cholesterol acyltransferase of intestinal microsomes in cholesterol-fed rabbits; parameters: species or system Microsome
T1 sequence (Q95214 whole entry): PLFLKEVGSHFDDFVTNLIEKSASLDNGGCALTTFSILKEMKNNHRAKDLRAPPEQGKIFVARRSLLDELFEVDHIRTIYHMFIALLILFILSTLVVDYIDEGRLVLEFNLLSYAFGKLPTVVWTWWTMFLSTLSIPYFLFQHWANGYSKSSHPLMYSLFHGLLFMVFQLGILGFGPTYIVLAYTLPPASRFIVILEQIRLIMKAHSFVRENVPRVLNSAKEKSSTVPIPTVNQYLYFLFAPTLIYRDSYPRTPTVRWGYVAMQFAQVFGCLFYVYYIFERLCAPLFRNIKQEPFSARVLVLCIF
How it was run: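 Microsomes were prepared from intestine of cholesterol-fed rabbits. ACAT activity was measured using [1-14C]oleoyl-CoA as substrate. Each determination was run in triplicate.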

Rattus norvegicus [29] = test: Compound was evaluated in experiment 2 for Change in total cholesterol at 1 (mg/kg) dose; N/C denotes 'No change'; assay type: functional, organism-based; how it was run: as §1
Rattus norvegicus [30] = test: Compound was evaluated in experiment 2 for change in non High density lipoprotein at the doses at 1 (mg/kg) dose; assay type: functional, organism-based; how it was run: as §1
[31] = Solubility at 0.1 N HCl; assay type: physicochemical; settings: read-out: S
[32] = Solubility at pH 4.0; assay type: physicochemical; settings: buffer
[33] = Solubility at pH 7.4; assay type: physicochemical; settings: buffer
[34] = Compound was evaluated for the distribution coefficient at pH 1.0; assay type: physicochemical; settings: octanol/water
[35] = Compound was evaluated for the distribution coefficient at pH 4.0; assay type: physicochemical; settings: octanol/water
Rattus norvegicus [36] = species on record: Rattus norvegicus; test: Percent change in total cholesterol in peanut oil (5.5%) - cholic acid (0.3%) - Cholesterol (1.5%) fed rates after a single dose; assay type: functional; how it was run: as §2
Rattus norvegicus [37] = test: Compound was evaluated for % reduction in plasma cholesterol in cholesterol fed rats at a dose of 25 mg/kg; assay type: functional
How it was run: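 Male Sprague-Dawley rats on a cholesterol-enriched diet. Dosing was either by gavage as a suspension in 1.5% carboxymethylcellulose/0.2% Tween-20 in water or in oleic acid, or given as a diet admixture. Result is % reduction in plasma cholesterol versus untreated controls given the same mode and vehicle. Significance threshold p < 0.05.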

SMILES	logD ([1]; read-out: logD)	Change HDL -C (Rattus norvegicus [2])	Change HDL -C (Rattus norvegicus [3])	Change TC (Rattus norvegicus [4])	Change TC (Rattus norvegicus [5])	Change TC (Rattus norvegicus [6])	Change TC (Rattus norvegicus [7])	Delta TC (Rattus norvegicus [8])	Delta TC (Rattus norvegicus [9])	Change HDL -C (Rattus norvegicus [10])	Change HDL -C (Rattus norvegicus [11])	Change non HDL-C (Rattus norvegicus [12])	Change non HDL-C (Rattus norvegicus [13])	Change non HDL-C (Rattus norvegicus [14])	Change non HDL-C (Rattus norvegicus [15])	HDL-C (Rattus norvegicus [16])	HDL-C (Rattus norvegicus [17])	HDL-C (Rattus norvegicus [18])	HDL-C (Rattus norvegicus [19])	Non-HDL-C (Rattus norvegicus [20])	other results
CC(C)c1cccc(C(C)C)c1NC(=O)NCC1(c2cccc(CN3CCOCC3)c2)CCCC1	4.37	16%	10%	-24%	-13%	-63%	-31%	-70%	-47%	162%	40%	-26%	-71%	-33%	-14%	14	13	30	16	224	Non-HDL-C (Rattus norvegicus [21]): 260; Non-HDL-C (Rattus norvegicus [22]): 84; Non-HDL-C (Rattus norvegicus [23]): 202; TC (Rattus norvegicus [24]): 237; TC (Rattus norvegicus [25]): 273; TC (Rattus norvegicus [26]): 118; TC (Rattus norvegicus [27]): 218
CC(C)c1cccc(C(C)C)c1NC(=O)NCC1(c2cccc(CN3CCN(C)CC3)c2)CCCC1	5.28	2%	27%	3%	-33%	-51%	-24%	-66%	-21%	60%	8%	3%	-55%	-25%	-36%	12	15	19	12	313	IC50 [28]: 16 nM; Non-HDL-C (Rattus norvegicus [21]): 195; Non-HDL-C (Rattus norvegicus [22]): 135; Non-HDL-C (Rattus norvegicus [23]): 227; TC (Rattus norvegicus [24]): 325; TC (Rattus norvegicus [25]): 209; TC (Rattus norvegicus [26]): 154; TC (Rattus norvegicus [27]): 239
CC(C)c1cccc(C(C)C)c1NC(=O)NCC1(c2cccc(CN(C)C)c2)CCCC1																					Change TC (Rattus norvegicus [29]): No change; Change non HDL-C (Rattus norvegicus [30]): No change
CC(C)c1cccc(C(C)C)c1NC(=O)NCC1(c2ccc(N(C)C)cc2)CCCC1 [NEVANIMIBE]	5.59								-65%												solubility [31]: < 10 µg/mL; solubility [32]: < 10 µg/mL; solubility [33]: < 10 µg/mL; logD [34]: 2.18; logD [35]: 2.89
CCCCN(CCCC)Cc1cccc(C2(CNC(=O)Nc3c(C(C)C)cccc3C(C)C)CCCC2)c1	6.05	16%	-16%	-14%	-12%	-4%	-34%	-63%	-25%	-21%	8%	-15%	-3%	-36%	-12%	12	10	9	12	258	IC50 [28]: 16 nM; Non-HDL-C (Rattus norvegicus [21]): 266; Non-HDL-C (Rattus norvegicus [22]): 293; Non-HDL-C (Rattus norvegicus [23]): 194; TC (Rattus norvegicus [24]): 271; TC (Rattus norvegicus [25]): 276; TC (Rattus norvegicus [26]): 302; TC (Rattus norvegicus [27]): 206
CC(C)c1cccc(C(C)C)c1NC(=O)NCC1(c2ccccc2)CCCC1																					solubility [31]: < 1 µg/mL; solubility [32]: < 1 µg/mL; solubility [33]: < 1 µg/mL; logD [1]: 5.16; Delta TC (Rattus norvegicus [36]): -38%; Reduction (Rattus norvegicus [37]): 59%
